We go through 74 sequences from the array DNA melting data of Ke et al. (doi:10.1101/2024.01.08.574731).

Series [1] is described as follows: melting temperature; fluorescence melt of hairpins on a sequencing array, two-state fit, raised by 9.35 °C to match UV melts. The settings on record: sodium 0.088 M. The method, boiled down:
(§1)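 On a sequenced MiSeq flow cell, library hairpins with annealed Cy3 and quencher oligos were imaged for Cy3 fluorescence in 2.5 °C steps up to 60 °C, in 50 mM Na-HEPES pH 8.0, 25 mM NaCl. Normalisation used pre-quench Cy3 and control constructs. Bootstrapped two-state fits gave melting temperature and folding enthalpy, combined by inverse variance across four replicates and with fitted temperatures raised by 9.35 °C to match UV melts.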

Series [2] in a line: folding enthalpy; higher = less favourable; fluorescence melt of hairpins on a sequencing array, two-state fit. To be noted: sodium 0.088 M. In a few lines:
as §1

For the sequence GAGTGTGGAAACATACTC ((((.((....)).)))), the Tm in series [1] amounted to 45.9 °C. Further, the folding enthalpy in series [2] is -31.9 kcal/mol.
For GAGTTACCGAAAGGTCTC (((..(((....)))))), in that order: 29.4 °C and -16.9 kcal/mol.
In the same order, the values of GAGTTACGAAAGTATCTC (((.(((....))).))) are 41.4 °C and -26 kcal/mol.
For GAGTTAGGAAACTAGCTC (((.(((....))).))), in that order: 40.4 °C and -28.9 kcal/mol.
GAGTTAGGAAACTGACTC ((((.((....)).)))): in series [1], the Tm amounted to 42.4 °C. Further, the folding enthalpy in series [2] is -36.6 kcal/mol.
In the same order, the values of GAGTTCGAAAGAACTC ((((((....)))))) are 66.2 °C and -38 kcal/mol.
In the same order, the values of GAGTTCGCGAAAGCGCTC (((..(((....)))))) are 25.9 °C and -6.78 kcal/mol.
In the same order, the values of GAGTTCGGAAACGAACCC (.(((((....))))).) are 41.5 °C and -13.3 kcal/mol.
For GAGTTCGGAAACGAGTTC ((..(((....)))..)), the Tm in series [1] stood at 30.7 °C. In addition, in series [2], the folding enthalpy was -9.81 kcal/mol.
On to GAGTTCGGAAACGGACTC ((((.((....)).)))), for which the Tm in series [1] was 52 °C. For the same sequence, the folding enthalpy in series [2] is -43.1 kcal/mol.
For GAGTTGGGAAACCAGCTC (((.(((....))).))), in that order: 48.9 °C and -34.7 kcal/mol.
For the sequence GAGTTGGGAAACTAACTC (((((.(....).))))), the Tm in series [1] amounted to 43.6 °C. Besides, the folding enthalpy in series [2] was -31 kcal/mol.
In the same order, the values of GAGTTTCCGAAAGGACTC (((..(((....)))))) are 30 °C and -13.3 kcal/mol.
For GAGTTTGGAAACGAACTC (((((.(....).))))), in that order: 47.1 °C and -36.2 kcal/mol.
In the same order, the values of GATAAAGAAATTTATC ((((((....)))))) are 27.6 °C and -15.9 kcal/mol.
Turning to GATAAAGGAAACTTTGTC ((.((((....)))).)), the Tm in series [1] turned out to be 32.2 °C. The folding enthalpy in series [2] was -14.1 kcal/mol.
In the same order, the values of GATAAGACGAAAGTCATC (((..(((....)))))) are 26.7 °C and -15.2 kcal/mol.
As to GATAAGCCGAAAGGCATC (((..(((....)))))), the Tm in series [1] came to 32 °C. In addition, the folding enthalpy in series [2] is -9.19 kcal/mol.
In the same order, the values of GATAATGGAAACATTACC (.(((((....))))).) are 22.6 °C and -9.26 kcal/mol.
For GATACAGGAAACTGCATC (((.(((....))).))), in that order: 33.6 °C and -28.4 kcal/mol.
For GATACCACGAAAGTGATC (((..(((....)))))), in that order: 21.2 °C and -9.05 kcal/mol.
Turning to GATACCCGAAAGGGGATC (((.(((....))).))), the Tm in series [1] stood at 60 °C. Further, the folding enthalpy in series [2] was -30.2 kcal/mol.
In the same order, the values of GATACCGAAAGGTAAATC ((((((....)))..))) are 28.7 °C and -13.5 kcal/mol.
For GATACCGAAAGGTAATC ((((((....))).))), in that order: 39 °C and -18.9 kcal/mol.
In the same order, the values of GATACCGAAAGGTAGATC ((((((....)))..))) are 44.6 °C and -18.3 kcal/mol.
GATACGGAAACGTATC ((((((....)))))): the Tm in series [1] stood at 54 °C. Further, in series [2], the folding enthalpy is -43.6 kcal/mol.
For GATACTGAAAAGTATC ((((((....)))))), in that order: 48.5 °C and -40.9 kcal/mol.
In the same order, the values of GATAGACGAAAGTCAATC (((.(((....))).))) are 41.2 °C and -22.5 kcal/mol.
In the same order, the values of GATAGACGAAAGTCATC (((.(((....)))))) are 38.4 °C and -15.4 kcal/mol.
With GATAGAGGAAACTCTATC (((((((....))))))), the Tm in series [1] was found to be 50.2 °C. Besides, in series [2], the folding enthalpy is -42 kcal/mol.
Take GATAGCACGAAAGTGATC (((..(((....)))))): in series [1], the Tm came out at 28.4 °C. Besides, in series [2], the folding enthalpy was -9.8 kcal/mol.
For GATAGCCGAAAGGCGATC (((.(((....))).))), in that order: 58.8 °C and -17.9 kcal/mol.
As for GATAGCGAAAGCTAGATC ((((((....)))..))), the Tm in series [1] turned out to be 45.2 °C. The folding enthalpy in series [2] is -15.4 kcal/mol.
Turning to GATAGCGAAAGCTCATC ((((((....))).))), the Tm in series [1] came out at 36.5 °C. Further, in series [2], the folding enthalpy is -13.3 kcal/mol.
In the same order, the values of GATAGCGAAAGCTGAATC ((((((....)))..))) are 27 °C and -10.9 kcal/mol.
On to GATAGCGAAAGCTGTATC ((((((....)))..))), for which the Tm in series [1] was found to be 31.9 °C. Also, the folding enthalpy in series [2] is -12.8 kcal/mol.
In the same order, the values of GATAGCGAAAGCTTAATC ((((((....)))..))) are 25.3 °C and -10.8 kcal/mol.
For GATAGGCCGAAAGGCATC (((..(((....)))))), in that order: 30.3 °C and -9.82 kcal/mol.
In the same order, the values of GATAGTGGAAACACTATC (((((((....))))))) are 54.5 °C and -47.2 kcal/mol.
As to GATAGTGGAAACATTATC ((((.((....)).)))), the Tm in series [1] amounted to 31 °C. Also, the folding enthalpy in series [2] is -18.4 kcal/mol.
For GATATAGGAAACTATATC (((((((....))))))), in that order: 45.5 °C and -33.4 kcal/mol.
As to GATATAGGAAACTATGTC ((.((((....)))).)), in series [1], the Tm came to 33.5 °C. In addition, the folding enthalpy in series [2] was -21.8 kcal/mol.
In the same order, the values of GATATCACGAAAGTGATC (((..(((....)))))) are 39.4 °C and -9.68 kcal/mol.
In the same order, the values of GATATCCGAAAGGAAATC (((.(((....))).))) are 37.1 °C and -27.2 kcal/mol.
As to GATATCCGAAAGGACATC (((.(((....))).))), the Tm in series [1] was 38.9 °C. In addition, in series [2], the folding enthalpy is -22 kcal/mol.
For GATATCGAAAGATATC ((((((....)))))), in that order: 53.6 °C and -41 kcal/mol.
For GATATCGGAAACGGTATC ((((.((....)).)))), in that order: 44 °C and -29.8 kcal/mol.
In the same order, the values of GATATGAAAATATC (((((....))))) are 35.7 °C and -15.7 kcal/mol.
Consider GATATTGGAAACAGTATC ((((.((....)).)))), for which the Tm in series [1] came out at 34.3 °C. The folding enthalpy in series [2] is -12.2 kcal/mol.
In the same order, the values of GATCAAAAAGTTGATC ((((((....)))))) are 33 °C and -14.1 kcal/mol.
For GATCAAAAATTGATC ((((((...)))))), in that order: 37 °C and -29.7 kcal/mol.
In the same order, the values of GATCAAAACATTGATC ((((((....)))))) are 42.3 °C and -31.7 kcal/mol.
Consider GATCAAAAGTTGATC ((((((...)))))), for which the Tm in series [1] turned out to be 39.5 °C. Further, the folding enthalpy in series [2] is -26.1 kcal/mol.
For GATCAAAAGTTTGATC ((((((....)))))), in that order: 42.4 °C and -27.7 kcal/mol.
For GATCAAACATTGATC ((((((...)))))), in that order: 41.2 °C and -31.4 kcal/mol.
As to GATCAAAGATTGATC ((((((...)))))), the Tm in series [1] came to 36.1 °C. Also, the folding enthalpy in series [2] was -27.5 kcal/mol.
For GATCAAAGATTTGATC ((((((....)))))), in that order: 43.6 °C and -31.8 kcal/mol.
For GATCAAAGCGTTGATC ((((((....)))))), in that order: 43.7 °C and -31.6 kcal/mol.
In the same order, the values of GATCAAAGTATTGATC ((((((....)))))) are 42.6 °C and -29.8 kcal/mol.
As for GATCAAAGTGTTGATC ((((((....)))))), the Tm in series [1] was 42.4 °C. Further, the folding enthalpy in series [2] is -29.6 kcal/mol.
Turning to GATCAACAGATTGATC ((((((....)))))), in series [1], the Tm stood at 40.4 °C. Further, the folding enthalpy in series [2] is -30.1 kcal/mol.
In the same order, the values of GATCAACATTTGATC ((((((...)))))) are 38.2 °C and -31.1 kcal/mol.
For GATCAACCACTTGATC ((((((....)))))), in that order: 42.3 °C and -32.6 kcal/mol.
For the sequence GATCAACCCATTGATC ((((((....)))))), in series [1], the Tm was 44.8 °C. In addition, the folding enthalpy in series [2] was -31.8 kcal/mol.
For GATCAACCCTTGATC ((((((...)))))), in that order: 43.6 °C and -30.4 kcal/mol.
For GATCAACCGGTTGATC ((((((....)))))), in that order: 55.9 °C and -53.5 kcal/mol.
In the same order, the values of GATCAACCTGTTGATC ((((((....)))))) are 55.2 °C and -41 kcal/mol.
On to GATCAACGATTGATC ((((((...)))))), for which the Tm in series [1] was 36.3 °C. Also, the folding enthalpy in series [2] was -19.8 kcal/mol.
For GATCAACGATTTGATC ((((((....)))))), in that order: 39.3 °C and -24.9 kcal/mol.
In the same order, the values of GATCAACGGGTTGATC ((((((....)))))) are 56.8 °C and -36.7 kcal/mol.
Take GATCAACGGTTGATC ((((((...)))))): the Tm in series [1] was determined as 44.7 °C. Further, the folding enthalpy in series [2] was -40.3 kcal/mol.
For GATCAACGTATTGATC ((((((....)))))), in that order: 44.1 °C and -26.9 kcal/mol.
Consider GATCAACGTGTTGATC ((((((....)))))), for which the Tm in series [1] was 57.4 °C. Further, the folding enthalpy in series [2] was -60.2 kcal/mol.
GATCAACTGATTGATC ((((((....)))))): in series [1], the Tm was 42.7 °C. Also, the folding enthalpy in series [2] is -32.3 kcal/mol.
